CHRM1 PAM – human CHRM1 positive allosteric modulation; P11229; CHO-K1 hM1, Fluo-8 calcium fluorescence, ACh EC20; 0% = ACh EC20, 100% = maximal ACh; activation, % at 3 µM; 360,000 compounds, 0.088% hits; in the data active = activation above about 19%, passing the limit was not always enough
Target sequence (P11229 whole entry, looked up): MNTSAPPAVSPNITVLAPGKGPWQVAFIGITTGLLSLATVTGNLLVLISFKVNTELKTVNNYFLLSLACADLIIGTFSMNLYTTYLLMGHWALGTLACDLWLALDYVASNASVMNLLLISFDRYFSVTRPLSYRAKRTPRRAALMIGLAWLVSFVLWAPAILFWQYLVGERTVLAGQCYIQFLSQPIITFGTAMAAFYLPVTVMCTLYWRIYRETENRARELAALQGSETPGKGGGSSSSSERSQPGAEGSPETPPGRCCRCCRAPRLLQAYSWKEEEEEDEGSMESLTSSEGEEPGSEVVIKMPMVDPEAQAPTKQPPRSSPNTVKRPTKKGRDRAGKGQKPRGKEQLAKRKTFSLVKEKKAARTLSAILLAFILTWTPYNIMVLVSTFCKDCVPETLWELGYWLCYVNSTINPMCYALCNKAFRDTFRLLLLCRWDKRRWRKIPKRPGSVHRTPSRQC
M5 ag – agonists of human muscarinic M5 receptor (CHRM5); activation, % at 3 µM; CHO-K1 hM5 cells, Fluo-8 calcium fluorescence; 0% DMSO wells, 100% maximal acetylcholine response; 360,000 compounds, 0.19% hits; P08912;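 active = activation above the run's mean over test compounds plus 3 SD, cut at about 23% in these data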;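 also: signal is peak over basal fluorescence ratio across the kinetic read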
M1 ag – agonists of human M1 muscarinic receptor; P11229; CHO-K1 hM1, Fluo-8 calcium fluorescence, agonist mode; 0% DMSO, 100% acetylcholine EC100; activation, % at 3 µM; 360,000 compounds, 0.33% hits; AID 588814;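 active = activation above the run's mean compound activation plus 3 SD, cut at about 16% in these data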;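 also: peak over basal fluorescence ratio within a 140 s kinetic read after compound addition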
M5 antag – antagonists of human muscarinic M5 receptor (CHRM5). P08912. CHO-hM5 cells, Fluo-8 calcium fluorescence, ACh EC80. inhibition, % at 3 µM. 360,000 compounds, 0.59% hits. AID 624040;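 active = inhibition above a per-plate cutoff, the mean of that plate's test compounds plus 3 SD, cut at about 27% in these data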
CHRM5 PAM – CHRM5 positive allosteric modulation. activation, % at 3 µM. 360,000 compounds, 0.3% hits. AID 624038. P08912. CHO-K1 hM5, Fluo-8 calcium, ACh EC20 PAM; 0% = ACh EC20, 100% = ACh EC100;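 active = activation above the run cutoff, the mean activation of all test compounds plus 3 SD, cut at about 18% in these data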
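Assay system – human M5 receptor in CHO-K1 cells · Read-out – % activation, ACh-normalized · Technique – Fluo-8 calcium fluorescence · Dosing – single-point, 3 µM nominal · Incubation – Fluo-8 loading 80 min at 37 °C plus 30 min room temperature · Repeats – singlicate, one well per test compound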
CHRM1 antagonist – human CHRM1 antagonism. P11229. CHO-K1 hM1, Fluo-8 calcium fluorescence, ACh EC80 antagonist. inhibition, % at 3 µM. 360,000 compounds, 1.3% hits. AID 588852;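 active = percent inhibition above its own plate's cutoff, namely the mean of that plate's compound wells plus 3 SD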;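 also: peak over basal fluorescence ratio during 140 s after agonist addition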
Numbers stand for hits; i = inactive; ! = not confirmed by another sample. Only some compounds are listed: those with a hit (about 2.2% of all), similar ones and a draw of the others.

SMILES	CHRM1 PAM	M5 ag	M1 ag	M5 antag	CHRM5 PAM	CHRM1 antagonist
Nc1ncc(Br)cc1S(=O)(=O)NCCC(=O)NCCc1ccc(Cl)cc1	i	i	i	i	i	i
O=C(COC(=O)c1cnccn1)NCc1ccccc1Cl	i	i	i	i	i	i
CN(CC(=O)NCc1ccco1)CC(=O)Nc1c(Cl)cccc1Cl	i	i	i	i	18	i
Cc1nn(Cc2ccc(Cl)cc2)c(C)c1NC(=O)c1noc2c1CCCCC2	i	i	i	i	i	i
CCOC(=O)C1(CCCc2ccccc2)CCN(Cc2nccn2CC)CC1	i	i	i	i	i	48.4
CCC(C)N(C)Cc1cccc(C2(O)CCN(S(=O)(=O)c3ccc(F)c(C)c3)CC2)c1 (stereo unspecified)	i	i	i	i	i	81.4
O=[N+]([O-])c1cc2c(c(CSc3nnc(Nc4ccccc4)s3)c1)OCOC2	i	i	i	i	i	i
CCCCn1nnnc1NCc1ccc(N2CCCC2)cc1	i	i	i	i	i	90.5
c1ccc(CNc2ncnc3ccccc23)cc1	i	24.0!	i	i	i	i
Cc1ccccc1Cn1c(C)c(C(=O)NCc2cccc(Cl)c2)sc1=O	i	i	i	i	i	i
Cc1nc(=O)c(-c2ccccc2)c(C)n1CCCCCC(=O)O	i	i	i	i	i	i
CCN(CC)CCOC(=O)C1(c2ccc(OC)c(OC)c2)CCCC1	i	i	i	28	i	77
CCOC(=O)C1(CCOc2ccccc2)CCN(Cc2nccn2CC)CC1	i	i	i	i	i	27.1
Cc1ccc(S(=O)(=O)N2CCN(c3ncnc4sccc34)CC2)cc1	i	i	i	i	i	29.6
O=C(Nc1ccccc1)c1cc(C2CCCN(C(=O)CCc3ccccc3)C2)on1 (stereo unspecified)	i	i	i	i	i	i
Cc1ccc(NC(=O)CN(C)C(=O)C(C)OC(=O)c2ccccc2NCCO)cc1 (stereo unspecified)	27.5	i	i	i	i	i
C[C@@H]1CN([C@H](C)CO)C(=O)CCCn2nncc2CO[C@H]1CN(C)Cc1ccc(Oc2ccccc2)cc1	i	i	i	i	i	54
CC(=O)c1cccc(NC(=O)C2CCCN(S(C)(=O)=O)C2)c1 (stereo unspecified)	i	i	i	i	i	i
Cc1nc2c(C)cccn2c1/C(O)=C1\C(=O)C(=O)N(CCN(C)C)C1c1ccco1 (stereo unspecified)	i	i	i	i	21.0	i
CCc1ccc(N=Nc2ccc(O)c3[nH]cnc23)cc1	i	30	i	46	i	40
COc1cc(-c2nc3c[n+](CC(=O)c4ccccc4)ccc3n2C)cc(OC)c1OC	i	i	i	i	i	i
CCOC(=O)C1(CCOc2ccccc2)CCN(Cc2ccc(C(=O)OC)cc2)CC1	i	i	i	i	i	42.1
O=C(NC(=S)NNC(=O)[C@H]1C[C@@H]1c1ccccc1)c1ccc(F)cc1	i	i	i	i	i	i
CN(CC(=O)Nc1cccc(F)c1)C(=O)c1cc(-c2ccco2)nc2ccccc12	i	i	i	i	i	i
CCCCn1nnnc1NCc1cccnc1	i	i	i	31.1	i	i
SMILES	CHRM1 PAM	M5 ag	M1 ag	M5 antag	CHRM5 PAM	CHRM1 antagonist
CCCn1nnnc1NCc1cccc(Cl)c1	i	i	i	i	i	i
O=C1C2CSCN2C(=O)CN1CCCN1CCN(C(c2ccccc2)c2ccccc2)CC1 (stereo unspecified)	i	i	i	i	i	62
COc1ccc2sc(N(CCCN(C)C)C(=O)c3nc4ccccc4s3)nc2c1	i	i	i	i	i	i
CCOC(=O)N1CCC(NC(=O)c2ccccc2C(=O)O)CC1	i	i	i	i	i	i
CCN(CC)CCCNC(=O)c1cc(-c2ccccc2)c(N2CCCCC2)s1	i	i	i	i	i	55
O=Nc1c(O)n(Cc2cccc(Cl)c2)c2ccccc12	26.1	i	19.9	i	i	i
O=C(COC(=O)c1ccccn1)c1cccc(Br)c1	i	i	i	i	i	i
Cc1ccc(S(=O)(=O)N2CCCCC2)cc1NC(=O)CSc1nncn1-c1ccccc1	i	i	i	i	23	i
